Activity calls are given as the source filed them. The calls are words filed in the database; no cut-off is given here.

Here are results for six molecules from ChEMBL document CHEMBL3286277, “Discovery of N-sulfonyl-7-azaindoline derivatives as potent, orally available and selective M(4) muscarinic acetylcholine receptor agonists” (Bioorg Med Chem Lett, 2014).

Data set [1] addresses T1, Muscarinic acetylcholine receptor M4 (Homo sapiens) (UniProt P08173).
T1 sequence (whole entry): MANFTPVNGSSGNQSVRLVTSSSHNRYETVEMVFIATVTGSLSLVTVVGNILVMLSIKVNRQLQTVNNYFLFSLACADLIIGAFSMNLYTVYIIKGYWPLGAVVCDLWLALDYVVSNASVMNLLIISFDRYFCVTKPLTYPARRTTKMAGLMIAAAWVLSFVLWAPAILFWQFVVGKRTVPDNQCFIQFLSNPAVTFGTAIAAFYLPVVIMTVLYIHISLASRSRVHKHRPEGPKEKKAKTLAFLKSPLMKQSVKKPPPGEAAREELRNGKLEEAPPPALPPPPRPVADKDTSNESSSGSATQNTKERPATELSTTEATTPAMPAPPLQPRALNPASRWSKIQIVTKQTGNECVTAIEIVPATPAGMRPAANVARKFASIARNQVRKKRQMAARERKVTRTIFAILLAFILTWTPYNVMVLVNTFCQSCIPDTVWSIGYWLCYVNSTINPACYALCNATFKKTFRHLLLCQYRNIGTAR
The data set can be described thus: Agonist activity at human muscarinic acetylcholine receptor M4 expressed in CHO cells assessed as calcium mobilization at 0.3 uM by FLIPR assay relative to acetylcholine. In kind it is functional, cell-based. A general note: Calcium assays in cells follow changes in intracellular calcium, usually with a dye or a luminescent sensor.

The target of data set [2] is Histamine H1 receptor (Homo sapiens) (UniProt P35367). The data set is described as follows: Binding affinity to human histamine H1 receptor at 3 uM by radioligand displacement assay relative to control. A general note: Loss of bound radioactivity is the signal in a displacement assay; it reports binding, not function.
Histamine H1 receptor (Homo sapiens), sequence (P35367 whole entry): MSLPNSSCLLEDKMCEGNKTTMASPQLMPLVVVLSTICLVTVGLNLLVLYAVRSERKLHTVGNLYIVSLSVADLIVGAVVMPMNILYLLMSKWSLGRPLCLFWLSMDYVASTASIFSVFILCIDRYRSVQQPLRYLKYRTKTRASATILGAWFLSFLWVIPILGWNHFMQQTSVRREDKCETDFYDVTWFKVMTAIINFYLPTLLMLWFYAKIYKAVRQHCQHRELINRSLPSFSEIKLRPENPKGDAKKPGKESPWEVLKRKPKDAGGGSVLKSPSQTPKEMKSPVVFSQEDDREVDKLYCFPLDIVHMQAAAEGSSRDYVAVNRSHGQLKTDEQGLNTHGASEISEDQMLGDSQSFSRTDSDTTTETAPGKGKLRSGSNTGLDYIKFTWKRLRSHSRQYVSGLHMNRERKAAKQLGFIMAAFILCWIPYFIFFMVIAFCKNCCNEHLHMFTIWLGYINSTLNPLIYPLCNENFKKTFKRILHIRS
The nature of data set [3]: Ratio of drug level in brain to plasma in rat. The conditions noted are these: brain and plasma, read-out: BPR. In kind it is ADME.
The target in data set [4] is T2, Muscarinic acetylcholine receptor M4 (Homo sapiens, UniProt P08173).
T2 sequence (P08173 whole entry): T1 sequence (whole entry)
The data set is described as follows: Agonist activity at human muscarinic acetylcholine receptor M4 expressed in CHO cells assessed as calcium mobilization by FLIPR assay. In kind it is functional, cell-based.

Data set [5] deals with T3, Alpha-1D adrenergic receptor (Homo sapiens) (UniProt P25100).
T3 sequence (whole entry): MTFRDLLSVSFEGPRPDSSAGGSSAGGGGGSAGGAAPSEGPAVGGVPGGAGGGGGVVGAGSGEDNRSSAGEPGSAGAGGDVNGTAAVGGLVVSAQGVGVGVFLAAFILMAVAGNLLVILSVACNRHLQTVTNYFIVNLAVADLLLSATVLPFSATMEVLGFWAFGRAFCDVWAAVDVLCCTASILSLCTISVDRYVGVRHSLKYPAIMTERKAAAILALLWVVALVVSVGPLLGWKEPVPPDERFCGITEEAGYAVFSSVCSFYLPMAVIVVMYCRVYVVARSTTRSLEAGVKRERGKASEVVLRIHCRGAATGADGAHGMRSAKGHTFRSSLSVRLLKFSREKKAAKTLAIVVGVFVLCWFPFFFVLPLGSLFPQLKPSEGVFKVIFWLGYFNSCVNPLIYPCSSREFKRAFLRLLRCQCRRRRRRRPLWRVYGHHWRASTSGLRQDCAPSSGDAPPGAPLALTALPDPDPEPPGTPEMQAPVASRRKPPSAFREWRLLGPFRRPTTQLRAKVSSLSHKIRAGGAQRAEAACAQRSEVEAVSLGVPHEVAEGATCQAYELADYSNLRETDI
The data set is described as follows: Binding affinity to human adrenaline alpha-1D receptor at 3 uM by radioligand displacement assay relative to control.

Data set [6] has as its target Muscarinic acetylcholine receptor M3 (Homo sapiens) (UniProt P20309). The data set is described as follows: Agonist activity at human muscarinic acetylcholine receptor M3 expressed in CHO cells assessed as calcium mobilization at 0.3 uM by FLIPR assay relative to acetylcholine. In kind it is functional, cell-based.
Data set [7] addresses T4, Muscarinic acetylcholine receptor M2 (Homo sapiens) (UniProt P08172).
T4 sequence (whole entry): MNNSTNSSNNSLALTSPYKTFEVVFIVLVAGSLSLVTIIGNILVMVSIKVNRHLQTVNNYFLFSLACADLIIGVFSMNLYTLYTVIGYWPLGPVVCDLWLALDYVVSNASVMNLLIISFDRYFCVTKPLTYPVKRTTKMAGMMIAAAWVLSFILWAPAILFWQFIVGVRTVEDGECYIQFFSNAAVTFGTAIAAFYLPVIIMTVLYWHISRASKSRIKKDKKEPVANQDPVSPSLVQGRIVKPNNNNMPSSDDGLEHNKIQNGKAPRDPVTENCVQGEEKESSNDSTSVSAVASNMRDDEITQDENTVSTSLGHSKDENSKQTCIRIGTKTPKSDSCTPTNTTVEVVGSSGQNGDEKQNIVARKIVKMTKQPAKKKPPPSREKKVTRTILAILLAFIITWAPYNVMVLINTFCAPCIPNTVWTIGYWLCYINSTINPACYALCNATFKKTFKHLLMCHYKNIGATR
The data set can be described thus: Agonist activity at human muscarinic acetylcholine receptor M2 expressed in CHO cells assessed as calcium mobilization at 0.3 uM by FLIPR assay relative to acetylcholine. It is filed as functional, cell-based.

For data set [8], the target named is T1, Muscarinic acetylcholine receptor M4 (Homo sapiens). The data set is described as follows: Intrinsic activity at human muscarinic acetylcholine receptor M4 expressed in CHO cells assessed as calcium mobilization by FLIPR assay relative to acetylcholine. In kind it is functional, cell-based.
Data set [9] can be described thus: Oral bioavailability in rat at 1 mg/kg. In kind it is ADME, organism-based. To be noted: in vivo.
The target of data set [10] is D(2) dopamine receptor (Homo sapiens) (UniProt P14416). The data set can be described thus: Binding affinity to human dopamine D2 receptor at 3 uM by radioligand displacement assay relative to control.
D(2) dopamine receptor (Homo sapiens), sequence (P14416 whole entry): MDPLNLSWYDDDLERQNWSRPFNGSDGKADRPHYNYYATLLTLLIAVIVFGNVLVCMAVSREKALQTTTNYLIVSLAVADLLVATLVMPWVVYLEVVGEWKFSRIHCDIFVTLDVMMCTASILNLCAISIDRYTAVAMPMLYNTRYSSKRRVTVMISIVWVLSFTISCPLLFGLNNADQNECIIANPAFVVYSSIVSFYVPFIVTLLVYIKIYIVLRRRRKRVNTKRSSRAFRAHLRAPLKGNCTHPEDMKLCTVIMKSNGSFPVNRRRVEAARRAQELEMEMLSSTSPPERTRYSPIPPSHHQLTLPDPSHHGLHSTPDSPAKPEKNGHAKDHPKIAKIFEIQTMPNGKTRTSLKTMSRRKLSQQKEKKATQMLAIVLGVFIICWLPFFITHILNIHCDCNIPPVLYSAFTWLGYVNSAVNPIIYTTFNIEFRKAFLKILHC
Data set [11] has as its target T5, Muscarinic acetylcholine receptor M5 (Homo sapiens) (UniProt P08912).
T5 sequence (whole entry): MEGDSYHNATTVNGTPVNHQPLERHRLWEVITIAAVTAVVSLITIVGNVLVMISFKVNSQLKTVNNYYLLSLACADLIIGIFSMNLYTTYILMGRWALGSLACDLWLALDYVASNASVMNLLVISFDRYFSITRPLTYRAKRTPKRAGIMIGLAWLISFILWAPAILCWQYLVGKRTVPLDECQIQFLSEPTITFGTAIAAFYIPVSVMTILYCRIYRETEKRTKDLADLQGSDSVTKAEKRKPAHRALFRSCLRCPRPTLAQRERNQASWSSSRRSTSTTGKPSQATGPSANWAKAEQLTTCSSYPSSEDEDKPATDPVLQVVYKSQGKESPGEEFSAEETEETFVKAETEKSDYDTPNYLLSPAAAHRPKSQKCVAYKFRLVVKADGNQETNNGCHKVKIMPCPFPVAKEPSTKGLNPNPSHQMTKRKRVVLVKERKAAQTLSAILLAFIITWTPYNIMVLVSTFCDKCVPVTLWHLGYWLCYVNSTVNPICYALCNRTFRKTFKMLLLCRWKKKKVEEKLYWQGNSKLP
The data set can be described thus: Agonist activity at human muscarinic acetylcholine receptor M5 expressed in CHO cells assessed as calcium mobilization at 10 uM by FLIPR assay relative to acetylcholine. In kind it is functional, cell-based.

Data set [12] concerns the target Voltage-gated inwardly rectifying potassium channel KCNH2 (Homo sapiens, UniProt Q12809). The data set is described as follows: Inhibition of human ERG tail current after 5 mins by patch-clamp method. On the technique in general: Patch clamp records ionic current or voltage across a cell membrane.
Data set [13] deals with P-gp. The data set can be described thus: Activity of p-gp (unknown origin) assessed as efflux ratio. In kind it is ADME. The conditions noted are these: human, not told.
For data set [14], the system named is Rattus norvegicus. The data set can be described thus: Antipsychotic activity in po dosed Sprague-Dawley rat assessed as reversal of methamphetamine-induced hyperlocomotion administered 60 mins prior to methamphetamine challenge measured for 10 to 80 mins post methamphetamine challenge. It is filed as functional, organism-based. The essentials: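 Rats were dosed orally with test compound (1–10 mg/kg) or vehicle 60 min before methamphetamine (0.1 mg/kg, ip). Locomotor activity was recorded for 80 min starting 10 min after the methamphetamine injection. Values are mean ± SEM, n = 6.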

Data set [15] has as its target T6, Muscarinic acetylcholine receptor M1 (Homo sapiens) (UniProt P11229).
T6 sequence (whole entry): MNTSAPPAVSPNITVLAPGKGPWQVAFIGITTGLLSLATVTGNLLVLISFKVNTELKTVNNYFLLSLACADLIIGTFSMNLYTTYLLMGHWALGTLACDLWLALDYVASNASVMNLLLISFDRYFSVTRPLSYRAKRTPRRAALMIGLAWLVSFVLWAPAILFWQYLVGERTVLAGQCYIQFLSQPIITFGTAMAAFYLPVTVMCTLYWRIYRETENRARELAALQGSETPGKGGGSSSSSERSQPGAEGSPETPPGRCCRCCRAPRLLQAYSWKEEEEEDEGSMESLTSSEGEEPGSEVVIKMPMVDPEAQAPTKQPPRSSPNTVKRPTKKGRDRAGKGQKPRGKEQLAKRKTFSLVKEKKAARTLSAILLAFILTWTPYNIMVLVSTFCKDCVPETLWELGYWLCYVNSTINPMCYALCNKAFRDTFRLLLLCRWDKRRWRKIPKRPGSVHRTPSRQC
The data set is described as follows: Competitive antagonist activity at human muscarinic acetylcholine receptor M1 expressed in CHO cells assessed as inhibition of ACh-induced calcium mobilization. It is filed as functional, cell-based.

Data set [16] deals with T6, Muscarinic acetylcholine receptor M1 (Homo sapiens). The data set is described as follows: Agonist activity at human muscarinic acetylcholine receptor M1 expressed in CHO cells assessed as calcium mobilization at 0.3 uM by FLIPR assay relative to acetylcholine. It is filed as functional, cell-based.
In data set [17] the target is T7, Muscarinic acetylcholine receptor M1 (Homo sapiens, UniProt P11229).
T7 sequence (P11229 whole entry): T6 sequence (whole entry)
The data set can be described thus: Agonist activity at human muscarinic acetylcholine receptor M1 expressed in CHO cells assessed as calcium mobilization by FLIPR assay. In kind it is functional, cell-based.

The target of data set [18] is T6, Muscarinic acetylcholine receptor M1 (Homo sapiens). The data set can be described thus: Intrinsic activity at human muscarinic acetylcholine receptor M1 expressed in CHO cells assessed as calcium mobilization by FLIPR assay relative to acetylcholine. In kind it is functional, cell-based.

Voltage-gated inwardly rectifying potassium channel KCNH2, sequence (Q12809 whole entry): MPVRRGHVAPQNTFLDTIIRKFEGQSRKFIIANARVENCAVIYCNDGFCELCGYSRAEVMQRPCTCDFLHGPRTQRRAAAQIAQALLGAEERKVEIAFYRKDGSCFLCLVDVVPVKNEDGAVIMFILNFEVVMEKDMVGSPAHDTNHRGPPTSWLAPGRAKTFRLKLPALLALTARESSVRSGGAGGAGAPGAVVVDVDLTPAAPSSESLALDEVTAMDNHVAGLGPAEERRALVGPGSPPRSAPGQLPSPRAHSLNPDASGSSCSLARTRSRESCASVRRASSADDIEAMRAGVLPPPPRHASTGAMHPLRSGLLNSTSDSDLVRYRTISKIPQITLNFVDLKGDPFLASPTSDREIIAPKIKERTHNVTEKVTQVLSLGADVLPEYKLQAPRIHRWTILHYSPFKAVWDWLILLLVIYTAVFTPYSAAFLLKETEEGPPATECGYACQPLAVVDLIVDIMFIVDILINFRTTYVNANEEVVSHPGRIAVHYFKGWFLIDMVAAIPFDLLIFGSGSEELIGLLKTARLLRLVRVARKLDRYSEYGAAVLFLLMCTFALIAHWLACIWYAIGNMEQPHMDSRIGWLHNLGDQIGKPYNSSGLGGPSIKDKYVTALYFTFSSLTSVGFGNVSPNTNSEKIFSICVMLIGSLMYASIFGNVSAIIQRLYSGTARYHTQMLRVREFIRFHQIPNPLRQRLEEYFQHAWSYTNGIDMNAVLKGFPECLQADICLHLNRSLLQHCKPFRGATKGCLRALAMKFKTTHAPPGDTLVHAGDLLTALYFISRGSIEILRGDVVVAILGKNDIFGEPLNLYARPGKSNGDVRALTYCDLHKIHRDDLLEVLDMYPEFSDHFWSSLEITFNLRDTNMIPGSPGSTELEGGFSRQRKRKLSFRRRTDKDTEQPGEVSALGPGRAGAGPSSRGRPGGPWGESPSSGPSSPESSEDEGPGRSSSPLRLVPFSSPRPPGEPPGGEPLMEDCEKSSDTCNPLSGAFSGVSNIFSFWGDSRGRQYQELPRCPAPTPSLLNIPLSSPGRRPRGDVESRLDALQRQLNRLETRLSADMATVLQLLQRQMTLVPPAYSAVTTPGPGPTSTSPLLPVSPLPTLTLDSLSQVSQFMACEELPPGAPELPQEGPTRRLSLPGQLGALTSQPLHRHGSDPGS
Muscarinic acetylcholine receptor M3 (Homo sapiens), sequence (P20309 whole entry, looked up): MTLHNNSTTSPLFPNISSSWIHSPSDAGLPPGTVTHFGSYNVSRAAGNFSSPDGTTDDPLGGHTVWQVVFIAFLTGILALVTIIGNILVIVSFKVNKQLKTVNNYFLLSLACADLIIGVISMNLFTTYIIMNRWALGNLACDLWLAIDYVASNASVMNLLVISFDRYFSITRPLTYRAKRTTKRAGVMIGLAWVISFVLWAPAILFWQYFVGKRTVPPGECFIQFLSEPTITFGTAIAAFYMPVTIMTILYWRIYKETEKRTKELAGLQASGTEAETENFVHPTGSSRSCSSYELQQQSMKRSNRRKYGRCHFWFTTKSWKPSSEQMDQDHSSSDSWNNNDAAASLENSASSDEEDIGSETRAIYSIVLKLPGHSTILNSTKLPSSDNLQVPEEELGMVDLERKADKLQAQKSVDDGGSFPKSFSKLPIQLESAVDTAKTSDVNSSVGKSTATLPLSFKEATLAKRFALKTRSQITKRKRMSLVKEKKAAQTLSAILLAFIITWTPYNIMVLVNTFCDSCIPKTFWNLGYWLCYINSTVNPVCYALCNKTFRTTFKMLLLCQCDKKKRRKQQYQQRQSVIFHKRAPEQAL

As for `CCOC(=O)N1[C@@H]2CC[C@H]1C[C@H](CN1CCC3(CC1)CN(S(C)(=O)=O)c1ncccc13)C2`, the Emax (in general, the greatest response seen or fitted, relative to the assay's reference) in data set [1] amounted to 4%.

`CC1(CN2CCC3(CC2)CN(S(C)(=O)=O)c2ncccc23)CCN(C(=O)OC(C)(C)C)CC1`: the Emax in data set [1] stood at 2%.

In the case of `CCOC(=O)N1CCC(C)(CN2CCC3(CC2)CN(S(C)(=O)=O)c2ncccc23)CC1`, the inhibition – broadly, how much of the control response was suppressed – in data set [2] came out at 27%; in data set [5], 0%; in data set [10], 0%. Also, the Kp in [3] is 0.9. For the same molecule, the concentration giving a half-maximal response (EC50) – broadly, the concentration at which the effect is half-maximal – in data set [4] is 0.013 µM. The Emax in data set [6] was 4%; in [7], 3%; in data set [11], 3%; in [1], 94%; in [16], 5%. Also, the Intrinsic activity in data set [8] came to 81%. Further, in data set [9], the bioavailability (in general, dose-corrected exposure relative to a reference, in per cent) was 49%. The IC50 (as a rule, the concentration that inhibits the measured activity by half) in [12] was 3.63 µM. In addition, the efflux ratio (as a rule, the permeability from basolateral to apical divided by that in the opposite direction, in the common usage) in data set [13] was found to be 0.9. The Activity result in data set [14] was “Dose-dependent effect”. Besides, the inhibition result in data set [15] was “Active”.

`CCOC(=O)N1CCC(CN2CCC3(CC2)CN(S(C)(=O)=O)c2ncccc23)CC1`: the values for the EC50 in [17] and in data set [4] were 0.352 µM and 0.093 µM, respectively. Besides, the Emax came out at 7% in data set [6]; 12% in data set [7]; 3% in data set [11]; 88% in data set [1]; 20% in data set [16]. Besides, the Intrinsic activity stood at 83% in data set [8] and 59% in data set [18]. Besides, the IC50 in data set [12] came out at 1.9 µM.

As for `CC(C)OC(=O)N1CCC(C)(CN2CCC3(CC2)CN(S(C)(=O)=O)c2ncccc23)CC1`, the IC50 in [12] amounted to 2.75 µM. In addition, the Emax in [1] is 3%.

Take `COC(=O)N1CCC(C)(CN2CCC3(CC2)CN(S(C)(=O)=O)c2ncccc23)CC1`: the Emax turned out to be 1% in [6], 2% in data set [7], 52% in [1] and 3% in [16].
